Results reported in ChEMBL document CHEMBL1125337, “Synthesis and antibacterial activity of a series of basic amides of teicoplanin and deglucoteicoplanin with polyamines” (J Med Chem, 1992).
≈ marks a conversion by molar mass, not a printed value.

Legend:
Enterococcus faecalis = experiment: Minimum inhibitory concentration against Enterococcus faecalis ATCC 7080; type: functional
Outline: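 Microbroth dilution MIC (µg/mL), final inoculum 10^4 cfu/mL, incubated 24 h at 37 °C in air.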

Streptococcus pyogenes [1] = experiment: Minimum inhibitory concentration against Streptococcus pyogenes L 49; type: functional
Outline: (§1)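 MIC (µg/mL) by microbroth dilution in Todd-Hewitt broth, final inoculum 10^4 cfu/mL, incubated 24 h at 37 °C in air.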

Proteus vulgaris = experiment: Minimum inhibitory concentration against Proteus vulgaris ATCC 881; type: functional
Outline: (§2)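 MIC (µg/mL) by microbroth dilution in Iso-Sensitest broth; final inoculum 10^4 cfu/mL; 24 h at 37 °C in air.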

[2] = Association constant to Ac2-L-Lys-D-Ala-D-Ala determined at pH 9; Value ranges from 5E4-7.5E4
Escherichia coli = experiment: Minimum inhibitory concentration against Escherichia coli L 47; type: functional; outline: as §2
[3] = test system: Staphylococcus haemolyticus; experiment: Minimum inhibitory concentration against Staphylococcus haemolyticus L 602; type: functional; outline: as §2
[4] = test system: Staphylococcus epidermidis; experiment: Minimum inhibitory concentration against Staphylococcus epidermidis ATCC 12228; type: functional; outline: as §2
Staphylococcus aureus = experiment: Minimum inhibitory concentration against Staphylococcus aureus L 165; type: functional; outline: as §2
Streptococcus pneumoniae = experiment: Minimum inhibitory concentration against Streptococcus pneumoniae L 44; type: functional; outline: as §1
Pseudomonas aeruginosa = experiment: Minimum inhibitory concentration against Pseudomonas aeruginosa ATCC 10145; type: functional; outline: as §2
Streptococcus pyogenes [5] = experiment: Efficacy of compound administered subcutaneously against Streptococcus pyogenes L 49 Septicemia in mouse; type: functional; settings: sc
Outline: (§3)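 Mice were infected intraperitoneally with about 10^5 Strep. pyogenes L 49 cells, about 100 times the 50% lethal dose. Groups of 5–8 mice were treated once right after challenge, by the route stated in the line. ED50 (mg/kg) was derived from percentage survival at each dose on day 7 (Spearman-Kärber).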

Streptococcus pyogenes [6] = experiment: Efficacy of compound administered perorally against Streptococcus pyogenes L 49 Septicemia in mouse; type: functional; settings: po; outline: as §3
[7] = Association constant to Ac2-L-Lys-D-Ala-D-Ala determined at pH 9; Value ranges from (9.5E4-3.5E5)
Streptococcus pyogenes [8] = experiment: Minimum inhibitory concentration of compound was determined against Streptococcus pyogenes L 49 in mouse; type: functional

Row | Compound | MIC (Enterococcus faecalis) | MIC (Streptococcus pyogenes [1]) | MIC (Proteus vulgaris) | Ka [2] | MIC (Escherichia coli) | MIC [3] | MIC [4] | MIC (Staphylococcus aureus) | MIC (Streptococcus pneumoniae) | MIC (Pseudomonas aeruginosa) | ED50 (Streptococcus pyogenes [5]) | ED50 (Streptococcus pyogenes [6]) | Ka [7] | MIC (Streptococcus pyogenes [8])
1 | NCCNCCCNCCNC(=O)[C@H]1NC(=O)[C@H]2NC(=O)[C@H](NC(=O)[C@@H]3NC(=O)[C@H]4NC(=O)[C@@H](Cc5ccc(c(Cl)c5)Oc5cc3cc(c5O)Oc3ccc(cc3Cl)[C@H]2O)NC(=O)[C@H](N)c2ccc(O)c(c2)Oc2cc(O)cc4c2)c2ccc(O)c(c2)-c2c(O)cc(O)cc21 | 0.125 µg/mL (≈ 0.0932 µM) | 0.063 µg/mL (≈ 0.047 µM) | 128 µg/mL (≈ 95.4 µM) | 75000 M⁻¹ | 4 µg/mL (≈ 2.98 µM) | 0.063 µg/mL (≈ 0.047 µM) | 0.063 µg/mL (≈ 0.047 µM) | 0.063 µg/mL (≈ 0.047 µM) | 0.125 µg/mL (≈ 0.0932 µM) | 64 µg/mL (≈ 47.7 µM) | – | – | – | –
2 | CC(=O)N[C@@H]1[C@H](O[C@@H]2c3ccc(c(Cl)c3)Oc3cc4cc(c3O[C@@H]3O[C@@H](CO)[C@@H](O)[C@H](O)[C@@H]3NC(=O)CCCCCCC(C)C)Oc3ccc(cc3Cl)C[C@H]3NC(=O)[C@H](N)c5ccc(O)c(c5)Oc5cc(O)cc(c5)[C@H](NC3=O)C(=O)N[C@H]4C(=O)N[C@H]3C(=O)N[C@@H]2C(=O)N[C@H](C(=O)NCCNCCN)c2cc(O)cc(O[C@H]4O[C@H](CO)[C@@H](O)[C@@H](O)[C@@H]4O)c2-c2cc3ccc2O)O[C@@H](CO)[C@@H](O)[C@@H]1O | 0.125 µg/mL (≈ 0.0636 µM) | 0.063 µg/mL (≈ 0.0321 µM) | – | – | – | 0.25 µg/mL (≈ 0.127 µM) | 0.063 µg/mL (≈ 0.0321 µM) | 0.25 µg/mL (≈ 0.127 µM) | 0.125 µg/mL (≈ 0.0636 µM) | – | 0.09 mg/kg | 60 mg/kg | 350000 M⁻¹ | –
3 | N[C@H]1C(=O)N[C@@H]2Cc3ccc(c(Cl)c3)Oc3cc4cc(c3O)Oc3ccc(cc3Cl)[C@@H](O)[C@@H]3NC(=O)[C@H](NC(=O)[C@@H]4NC(=O)[C@@H](NC2=O)c2cc(O)cc(c2)Oc2cc1ccc2O)c1ccc(O)c(c1)-c1c(O)cc(O)cc1[C@@H](C(=O)O)NC3=O [TEICOPLANIN AGLYCON] | 0.125 µg/mL (≈ 0.104 µM) | 0.125 µg/mL (≈ 0.104 µM) | 128 µg/mL (≈ 107 µM) | – | 64 µg/mL (≈ 53.4 µM) | 0.25 µg/mL (≈ 0.209 µM) | 0.016 µg/mL (≈ 0.0133 µM) | 0.063 µg/mL (≈ 0.0525 µM) | 0.125 µg/mL (≈ 0.104 µM) | > 128 µg/mL | 0.95 mg/kg | – | – | 0.13 µg/mL (≈ 0.108 µM)
4 | CC(=O)N[C@@H]1[C@H](O[C@@H]2c3ccc(c(Cl)c3)Oc3cc4cc(c3O[C@@H]3O[C@@H](CO)[C@@H](O)[C@H](O)[C@@H]3NC(=O)CCCCCCC(C)C)Oc3ccc(cc3Cl)C[C@H]3NC(=O)[C@H](N)c5ccc(O)c(c5)Oc5cc(O)cc(c5)[C@H](NC3=O)C(=O)N[C@H]4C(=O)N[C@H]3C(=O)N[C@@H]2C(=O)N[C@H](C(=O)NCCCNCCCCN)c2cc(O)cc(O[C@H]4O[C@H](CO)[C@@H](O)[C@@H](O)[C@@H]4O)c2-c2cc3ccc2O)O[C@@H](CO)[C@@H](O)[C@@H]1O | 0.125 µg/mL (≈ 0.0623 µM) | 0.063 µg/mL (≈ 0.0314 µM) | – | – | – | 0.125 µg/mL (≈ 0.0623 µM) | 0.063 µg/mL (≈ 0.0314 µM) | 0.125 µg/mL (≈ 0.0623 µM) | 0.125 µg/mL (≈ 0.0623 µM) | – | 0.05 mg/kg | 81 mg/kg | 350000 M⁻¹ | –
5 | CC(=O)N[C@@H]1[C@H](O[C@@H]2c3ccc(c(Cl)c3)Oc3cc4cc(c3O[C@@H]3O[C@@H](CO)[C@@H](O)[C@H](O)[C@@H]3NC(=O)CCCCCCC(C)C)Oc3ccc(cc3Cl)C[C@H]3NC(=O)[C@H](N)c5ccc(O)c(c5)Oc5cc(O)cc(c5)[C@H](NC3=O)C(=O)N[C@H]4C(=O)N[C@H]3C(=O)N[C@@H]2C(=O)N[C@H](C(=O)NCCCN2CCCCN(CCCN)CCCC2)c2cc(O)cc(O[C@H]4O[C@H](CO)[C@@H](O)[C@@H](O)[C@@H]4O)c2-c2cc3ccc2O)O[C@@H](CO)[C@@H](O)[C@@H]1O | 0.125 µg/mL (≈ 0.059 µM) | 0.063 µg/mL (≈ 0.0297 µM) | – | – | – | 0.125 µg/mL (≈ 0.059 µM) | 0.063 µg/mL (≈ 0.0297 µM) | 0.25 µg/mL (≈ 0.118 µM) | 0.125 µg/mL (≈ 0.059 µM) | – | 0.06 mg/kg | 60 mg/kg | 350000 M⁻¹ | –
6 | CC(=O)N[C@@H]1[C@H](O[C@@H]2c3ccc(c(Cl)c3)Oc3cc4cc(c3O[C@@H]3O[C@@H](CO)[C@@H](O)[C@H](O)[C@@H]3NC(=O)CCCCCCC(C)C)Oc3ccc(cc3Cl)C[C@H]3NC(=O)[C@H](N)c5ccc(O)c(c5)Oc5cc(O)cc(c5)[C@H](NC3=O)C(=O)N[C@H]4C(=O)N[C@H]3C(=O)N[C@@H]2C(=O)N[C@H](C(=O)NCCN(CCN)CCN)c2cc(O)cc(O[C@H]4O[C@H](CO)[C@@H](O)[C@@H](O)[C@@H]4O)c2-c2cc3ccc2O)O[C@@H](CO)[C@@H](O)[C@@H]1O | 0.063 µg/mL (≈ 0.0314 µM) | 0.063 µg/mL (≈ 0.0314 µM) | – | – | – | 0.125 µg/mL (≈ 0.0623 µM) | 0.063 µg/mL (≈ 0.0314 µM) | 0.125 µg/mL (≈ 0.0623 µM) | 0.063 µg/mL (≈ 0.0314 µM) | – | 0.04 mg/kg | 58 mg/kg | 350000 M⁻¹ | –
